Laboratory results reported in paper PMC2800315 (Japanese Journal of Clinical Oncology, 2009).
Read-outs that look alike come from different tables or passages of the source.

Experiments:
advanced solid tumors = assay: Tumor response according to RECIST; type: in vivo, Japanese patients
Summary of the method: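 Patients had ≥1 measurable lesion and took continuous once-daily oral dosing in 28-day cycles, continued until progression. Tumour assessed by RECIST every 2 months and at study end. Outcomes summarised descriptively.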

[1] = Pharmacokinetics of RAD001 in blood, Phase I once-daily oral dosing; type: in vivo, Japanese patients; conditions: for CL/F / AUC / Cmax: mean ± SD; for AUC / Cmax / Tmax: human, whole blood, oral; for AUC: AUCτ, 0 to 24 h
Summary of the method: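 Adults aged ≥20 years, Japanese, with refractory advanced tumours; strong CYP3A4 inhibitors or inducers excluded. Oral dosing once daily at 2.5, 5 or 10 mg in continuous 28-day cycles. Per cohort: Cmax, tmax, AUC 0–24 h and CL/F. Descriptive statistics, means ± SD.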

[2] = patients with advanced cancer, cited from earlier work; for AUCτ: mean
[3] = 673 renal transplant patients; cited from earlier work
[4] = 2.5 mg/day, Day 1, 2.5 mg/day (n = 3)
[5] = 2.5 mg/day, Day 15, 2.5 mg/day (n = 3)
[6] = 5 mg/day, Day 1, 5 mg/day (n = 3)
[7] = 5 mg/day, Day 15, 5 mg/day (n = 3)
[8] = 10 mg/day, Day 1, 10 mg/day (n = 3)

CO[C@H]1C[C@@H]2CC[C@@H](C)[C@@](O)(O2)C(=O)C(=O)N2CCCC[C@H]2C(=O)O[C@H]([C@H](C)C[C@@H]2CC[C@@H](OCCO)[C@H](OC)C2)CC(=O)[C@H](C)/C=C(\C)[C@@H](O)[C@@H](OC)C(=O)[C@H](C)C[C@H](C)/C=C/C=C/C=C/1C [RAD001, everolimus]
Patients with marked tumor shrinkage (advanced solid tumors; daily dose of 10 mg, esophageal and gastric cancer): two of three | Duration of partial response (advanced solid tumors; patient with gastric adenocarcinoma and liver metastases, 10 mg/day): > 4 months | CL/F ([1]; Day 15, 2.5 mg/day (n = 3)): 19.1 ± 3.26 L/h | CL/F ([1]; Day 15, 5 mg/day (n = 3)): 9.94 ± 3.21 L/h | CL/F ([1]; Day 15, 10 mg/day (n = 3)): 14.3 ± 2.23 L/h | Time at which Cmax was apparent ([1]; after administration of a single oral dose): 2 h | Time to Cmax ([1]; after oral administration): 1 to 2 h | Increase of Cmax and AUCτ with dose ([1]; day 1, 2.5 to 10 mg): almost dose-proportionally | Exposure (AUCτ) after multiple dosing (day 15) relative to single dose (day 1) ([1]; days 1 and 15): about twice | AUC [1, 4]: 85.2 ± 18.7 ng·h/mL | AUC [1, 5]: 134 ± 24.1 ng·h/mL | Cmax [1, 4]: 15.1 ± 2.48 ng/mL | Cmax [1, 5]: 16.8 ± 1.33 ng/mL | Tmax ([1]; 2.5 mg/day, tmax Median, Day 1, 2.5 mg/day (n = 3)): 1.98 h | Tmax ([1]; 2.5 mg/day, tmax Range, Day 1, 2.5 mg/day (n = 3)): 0.98 to 2 h | Tmax ([1]; 2.5 mg/day, tmax Range, Day 15, 2.5 mg/day (n = 3)): 1 to 1.98 h | AUC [1, 6]: 211 ± 50 ng·h/mL | AUC [1, 7]: 543 ± 189 ng·h/mL | Cmax [1, 6]: 31.5 ± 3.4 ng/mL | Cmax [1, 7]: 57.6 ± 17.6 ng/mL | Tmax ([1]; 5 mg/day, tmax Median, Day 15, 5 mg/day (n = 3)): 1.98 h | Tmax ([1]; 5 mg/day, tmax Range, Day 1, 5 mg/day (n = 3)): 1 to 1.95 h | Tmax ([1]; 5 mg/day, tmax Range, Day 15, 5 mg/day (n = 3)): 1.93 to 1.98 h | AUC [1, 8]: 401 ± 51.6 ng·h/mL | Cmax [1, 8]: 49.4 ± 14.8 ng/mL | Cmax ([1]; 10 mg/day, Day 15, 10 mg/day (n = 3)): 65.9 ± 1.4 ng/mL | Tmax ([1]; 10 mg/day, tmax Median, Day 1, 10 mg/day (n = 3)): 2 h | Tmax ([1]; 10 mg/day, tmax Median, Day 15, 10 mg/day (n = 3)): 2.02 h | Tmax ([1]; 10 mg/day, tmax Range, Day 1, 10 mg/day (n = 3)): 1.92 to 2 h | Tmax ([1]; 10 mg/day, tmax Range, Day 15, 10 mg/day (n = 3)): 2 to 2.2 h | Time to steady state (Cmin) ([1]; repeated once-daily oral dosing): ~8 days | Cmax ([2]; daily dose 5 mg, mean ± SD): 32 ± 9 ng/mL | AUCτ ([2]; daily dose 5 mg): 238 ± 77 ng·h/mL | AUCτ ([2]; daily dose 10 mg): 514 ± 231 ng·h/mL | Difference in clearance between Asian and Caucasian patients [3]: no significant differences
